ChEMBL document CHEMBL1138564, “Microwave-induced synthesis and anti-microbial activities of 7,10,11,12-tetrahydrobenzo[c]acridin-8(9H)-one derivatives” (2009)
Converted amounts (≈) assume the structure as drawn.

Assays:
[1] = system: Escherichia coli; test: Antimicrobial activity against Escherichia coli NCIM 2065 at 1000 ug/disk after 24 hrs by disk diffusion method; type: functional; conditions: NCIM 2065, 24 h, read-out: DIZ
Procedure, shortened: (§1)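 Disc diffusion on Mueller–Hinton agar. 100 µl of bacterial suspension at 10⁸ CFU/ml is spread on the plate. Discs carry test compounds at two loadings, dissolved in DMSO; DMSO alone serves as negative control. Ofloxacin disc is the positive reference. Plates are incubated at 37 °C for 24 h, and the inhibition zone diameter is measured.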

[2] = system: Bacillus subtilis; test: Antimicrobial activity against Bacillus subtilis NCIM 2063 at 500 ug/disk after 24 hrs by disk diffusion method; type: functional; conditions: NCIM 2063, 24 h, read-out: DIZ; procedure, shortened: as §1
[3] = system: Salmonella typhimurium; test: Antimicrobial activity against Salmonella Typhimurium NCIM 2501 at 1000 ug/disk after 24 hrs by disk diffusion method; type: functional, Salmonella enterica subsp. enterica serovar Typhimurium; conditions: Salmonella enterica, NCIM 2501, 24 h; read-out: DIZ
Procedure, shortened: (§2)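 Disc diffusion. 100 µl of bacterial suspension at 10⁸ CFU/ml was spread on Mueller–Hinton agar. Discs loaded with test compound dissolved in DMSO were placed on the lawn, with a DMSO-only disc as negative control. Plates were incubated at 37 °C for 24 h, and the inhibition zone diameter was measured.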

[4] = system: Staphylococcus; test: Antimicrobial activity against Staphylococcus albus NCIM 2178 at 1000 ug/disk after 24 hrs by disk diffusion method; type: functional; conditions: NCIM 2178, 24 h, read-out: DIZ; procedure, shortened: as §2
[5] = system: Aspergillus niger; test: Antimicrobial activity against Aspergillus niger NCIM 902 at 500 ug/disk after 72 hrs by disk diffusion method; type: functional; conditions: NCIM 1196, 72 h, in the assay text read “NCIM 1196” for “NCIM 902”, read-out: DIZ
Procedure, shortened: (§3)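 Disc diffusion on Sabouraud's dextrose agar. 100 µl of fungal suspension at 10⁶ CFU/ml is spread on the plate. Discs carry test compounds at two loadings in DMSO; DMSO alone is the negative control. Clotrimazole disc is the positive reference. Plates are incubated at 27 °C for 72 h, and the zone of inhibition diameter is measured.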

[6] = system: Aspergillus niger; test: Antimicrobial activity against Aspergillus niger NCIM 902 at 1000 ug/disk after 72 hrs by disk diffusion method; type: functional; conditions: NCIM 1196, 72 h, in the assay text read “NCIM 1196” for “NCIM 902”, read-out: DIZ; procedure, shortened: as §3
[7] = system: Aspergillus flavus; test: Antimicrobial activity against Aspergillus flavus NCIM 902 at 500 ug/disk after 72 hrs by disk diffusion method; type: functional; conditions: NCIM 902, 72 h, read-out: DIZ; procedure, shortened: as §3
[8] = system: Aspergillus parasiticus; test: Antimicrobial activity against Aspergillus parasiticus NCIM 904 at 500 ug/disk after 72 hrs by disk diffusion method; type: functional; conditions: NCIM 904, 72 h, read-out: DIZ; procedure, shortened: as §3
[9] = system: Penicillium chrysogenum; test: Antimicrobial activity against Penicillium chrysogenum NCIM 707 at 1000 ug/disk after 72 hrs by disk diffusion method; type: functional; conditions: NCIM 707, 72 h, read-out: DIZ; procedure, shortened: as §3
[10] = system: Lipomyces lipofer; test: Antimicrobial activity against Lipomyces lipofer NCIM 3252 at 1000 ug/disk after 72 hrs by disk diffusion method; type: functional; conditions: NCIM 3252, 72 h, read-out: DIZ; procedure, shortened: as §3
[11] = system: Staphylococcus; test: Antimicrobial activity against Staphylococcus albus NCIM 2178 after 24 hrs by serial dilution method; type: functional; conditions: NCIM 2178, 24 h
[12] = system: Proteus vulgaris; test: Antimicrobial activity against Proteus vulgaris NCIM 2027 after 24 hrs by serial dilution method; type: functional; conditions: NCIM 2027, 24 h
Procedure, shortened: (§4)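 Broth dilution MIC in nutrient broth, run only for organisms found sensitive in disc diffusion. Compounds are two-fold serially diluted in 1 ml sterile broth per tube, spanning 3.9 to 1000. Inoculated tubes are incubated at 37 °C for 24 h.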

[13] = system: Aspergillus niger; test: Antimicrobial activity against Aspergillus niger NCIM 902 after 72 hrs by serial dilution method; type: functional; conditions: NCIM 1196, 72 h, in the assay text read “NCIM 1196” for “NCIM 902”
Procedure, shortened: (§5)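 MIC by broth dilution in Sabouraud's dextrose broth, only for fungi sensitive in disc diffusion. Two-fold serial dilutions of compounds are made in 1 ml broth per tube, range 3.9 to 1000. Inoculated tubes are incubated at 27 °C for 72 h.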

[14] = system: Aspergillus fumigatus; test: Antimicrobial activity against Aspergillus fumigatus NCIM 902 after 72 hrs by serial dilution method; type: functional; conditions: NCIM 902, 72 h; procedure, shortened: as §5
[15] = system: Penicillium chrysogenum; test: Antimicrobial activity against Penicillium chrysogenum NCIM 707 after 72 hrs by serial dilution method; type: functional; conditions: NCIM 707, 72 h; procedure, shortened: as §5
[16] = system: Lipomyces lipofer; test: Antimicrobial activity against Lipomyces lipofer NCIM 3252 after 72 hrs by serial dilution method; type: functional; conditions: NCIM 3252, 72 h; procedure, shortened: as §5
[17] = system: Pseudomonas aeruginosa; test: Antimicrobial activity against Pseudomonas aeruginosa NCIM 2200 after 24 hrs by serial dilution method; type: functional; conditions: NCIM 2200, 24 h; procedure, shortened: as §4
[18] = system: Klebsiella aerogenes; test: Antimicrobial activity against Klebsiella aerogenes NCIM 2239 after 24 hrs by serial dilution method; type: functional; conditions: NCIM 2239, 24 h; procedure, shortened: as §4
[19] = system: Salmonella typhimurium; test: Antimicrobial activity against Salmonella Typhimurium NCIM 2501 after 24 hrs by serial dilution method; type: functional, Salmonella enterica subsp. enterica serovar Typhimurium; conditions: Salmonella enterica, NCIM 2501, 24 h
[20] = system: Bacillus cereus; test: Antimicrobial activity against Bacillus cereus NCIM 2155 after 24 hrs by serial dilution method; type: functional; conditions: NCIM 2155, 24 h; procedure, shortened: as §4
[21] = system: Aliivibrio fischeri; test: Antimicrobial activity against Vibrio fischeri NCIM 2154 after 24 hrs by serial dilution method; type: functional; conditions: NCIM 2154, 24 h
[22] = system: Rhodococcus corynebacterioides; test: Antimicrobial activity against Corynebacterium rubrum NCIM 2252 after 24 hrs by serial dilution method; type: functional; conditions: Rhodococcoides corynebacterioides, NCIM 2252, 24 h; procedure, shortened: as §4

Row | MIC [11] | MIC [12] | MIC [13] | MIC [15] | MIC [16] | MIC [17] | MIC [18] | MIC [19] | MIC [22] | SMILES | zone of inhibition at 1000 µg/disc [1] | zone of inhibition at 500 µg/disc [2] | zone of inhibition at 1000 µg/disc [3] | zone of inhibition at 1000 µg/disc [4] | zone of inhibition at 500 µg/disc [5] | zone of inhibition at 1000 µg/disc [6] | zone of inhibition at 500 µg/disc [7] | zone of inhibition at 500 µg/disc [8] | zone of inhibition at 1000 µg/disc [9] | zone of inhibition at 1000 µg/disc [10] | MIC [21] | further results
1 | 62.5 µg/mL (≈ 174 µM) | 125 µg/mL (≈ 347 µM) | 62.5 µg/mL (≈ 174 µM) | 125 µg/mL (≈ 347 µM) | 125 µg/mL (≈ 347 µM) | 62.5 µg/mL (≈ 174 µM) | 125 µg/mL (≈ 347 µM) | 62.5 µg/mL (≈ 174 µM) | 125 µg/mL (≈ 347 µM) | O=C1CCCC2=C1C(c1ccc(Cl)cc1)c1ccc3ccccc3c1N2 (stereo not drawn) | 8 mm | 8 mm | 11 mm | 10 mm | 8 mm | 8 mm | 7 mm | 10 mm | 8 mm | 9 mm | 62.5 µg/mL (≈ 174 µM) | MIC [14]: 62.5 µg/mL (≈ 174 µM); MIC [20]: 15.6 µg/mL (≈ 43.4 µM)
2 | 125 µg/mL (≈ 338 µM) | 125 µg/mL (≈ 338 µM) | 62.5 µg/mL (≈ 169 µM) | 125 µg/mL (≈ 338 µM) | 62.5 µg/mL (≈ 169 µM) | 62.5 µg/mL (≈ 169 µM) | 31.2 µg/mL (≈ 84.4 µM) | 31.2 µg/mL (≈ 84.4 µM) | 62.5 µg/mL (≈ 169 µM) | CC1(C)CC(=O)C2=C(C1)Nc1c(ccc3ccccc13)C2c1ccc(O)cc1 (stereo not drawn) | 12 mm | 7 mm | 11 mm | 8 mm | 8 mm | 10 mm | 9 mm | 12 mm | 9 mm | 10 mm | 125 µg/mL (≈ 338 µM) | MIC [20]: 31.2 µg/mL (≈ 84.4 µM)
3 | 62.5 µg/mL (≈ 183 µM) | 125 µg/mL (≈ 366 µM) | 62.5 µg/mL (≈ 183 µM) | 125 µg/mL (≈ 366 µM) | 62.5 µg/mL (≈ 183 µM) | 125 µg/mL (≈ 366 µM) | 62.5 µg/mL (≈ 183 µM) | 125 µg/mL (≈ 366 µM) | 125 µg/mL (≈ 366 µM) | O=C1CCCC2=C1C(c1ccc(O)cc1)c1ccc3ccccc3c1N2 (stereo not drawn) | 9 mm | 9 mm | 9 mm | 10 mm | 9 mm | 9 mm | 7 mm | 12 mm | 10 mm | 11 mm | 125 µg/mL (≈ 366 µM) | –
